Experiments:
Rattus norvegicus [1] = assay: Maximum change in mean aortic blood pressure in conscious renal 2-kidney/1-clip goldblatt hypertensive rat at a dose 0.1 mg/kg administered orally at 10h; 4 animals tested; assay type: functional, Artery; conditions: route oral
How it was run: (§1)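 Male Sprague–Dawley rats, 4 weeks old, given a silver clip (0.2-mm gap) on the left renal artery with the other kidney intact. Hypertension developed over 4–8 weeks, then rats (280–320 g) were aortic-cannulated; only those with mean pressure >160 mmHg were used. Oral dosing. One-minute running averages were logged every 30 min. Results are mean ± 1 SEM, from 3–5 rats.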

Rattus norvegicus [2] = assay: Mean aortic base line blood pressure in conscious renal 2-kidney/1-clip goldblatt hypertensive rat at a dose 0.1 mg/kg administered orally; assay type: functional, Artery; conditions: route oral; how it was run: as §1
Rattus norvegicus [3] = assay: Maximum change in mean aortic blood pressure in conscious renal 2-kidney/1-clip goldblatt hypertensive rat at a dose 30 mg/kg administered orally at 6 h; 4 animals tested; assay type: functional, Artery; conditions: route oral
Rattus norvegicus [4] = assay: Maximum change in mean aortic blood pressure in conscious renal 2-kidney/1-clip goldblatt hypertensive rat at a dose 0.3 mg/kg administered orally at 5h; 4 animals tested; assay type: functional, Artery; conditions: route oral; how it was run: as §1
Rattus norvegicus [5] = assay: Mean aortic base line blood pressure in conscious renal 2-kidney/1-clip goldblatt hypertensive rat at a dose 30 mg/kg administered orally; assay type: functional, Artery; conditions: route oral
Rattus norvegicus [6] = assay: Mean aortic base line blood pressure in conscious renal 2-kidney/1-clip goldblatt hypertensive rat at a dose 0.3 mg/kg administered orally; assay type: functional, Artery; conditions: route oral
Rattus norvegicus [7] = assay: Mean aortic base line blood pressure in conscious renal 2-kidney/1-clip goldblatt hypertensive rat at a dose 1.0 mg/kg administered orally; assay type: functional, Artery; conditions: route oral; how it was run: as §1
Rattus norvegicus [8] = assay: Maximum change in mean aortic blood pressure in conscious renal 2-kidney/1-clip goldblatt hypertensive rat at a dose 1.0 mg/kg administered orally at 3 hr; 4 animals tested; assay type: functional, Artery; conditions: route oral; how it was run: as §1
Rattus norvegicus [9] = assay: Mean aortic base line blood pressure in conscious renal 2-kidney/1-clip goldblatt hypertensive rat at a dose 10 mg/kg administered orally; assay type: functional, Artery; conditions: route oral; how it was run: as §1
[10] = target: T1, Angiotensin-converting enzyme (Rattus norvegicus, UniProt P47820); assay: Inhibition of rat Angiotensin I converting enzyme (ACE), using Hip-Gly-Gly as synthetic substrate.
T1 sequence (P47820 whole entry): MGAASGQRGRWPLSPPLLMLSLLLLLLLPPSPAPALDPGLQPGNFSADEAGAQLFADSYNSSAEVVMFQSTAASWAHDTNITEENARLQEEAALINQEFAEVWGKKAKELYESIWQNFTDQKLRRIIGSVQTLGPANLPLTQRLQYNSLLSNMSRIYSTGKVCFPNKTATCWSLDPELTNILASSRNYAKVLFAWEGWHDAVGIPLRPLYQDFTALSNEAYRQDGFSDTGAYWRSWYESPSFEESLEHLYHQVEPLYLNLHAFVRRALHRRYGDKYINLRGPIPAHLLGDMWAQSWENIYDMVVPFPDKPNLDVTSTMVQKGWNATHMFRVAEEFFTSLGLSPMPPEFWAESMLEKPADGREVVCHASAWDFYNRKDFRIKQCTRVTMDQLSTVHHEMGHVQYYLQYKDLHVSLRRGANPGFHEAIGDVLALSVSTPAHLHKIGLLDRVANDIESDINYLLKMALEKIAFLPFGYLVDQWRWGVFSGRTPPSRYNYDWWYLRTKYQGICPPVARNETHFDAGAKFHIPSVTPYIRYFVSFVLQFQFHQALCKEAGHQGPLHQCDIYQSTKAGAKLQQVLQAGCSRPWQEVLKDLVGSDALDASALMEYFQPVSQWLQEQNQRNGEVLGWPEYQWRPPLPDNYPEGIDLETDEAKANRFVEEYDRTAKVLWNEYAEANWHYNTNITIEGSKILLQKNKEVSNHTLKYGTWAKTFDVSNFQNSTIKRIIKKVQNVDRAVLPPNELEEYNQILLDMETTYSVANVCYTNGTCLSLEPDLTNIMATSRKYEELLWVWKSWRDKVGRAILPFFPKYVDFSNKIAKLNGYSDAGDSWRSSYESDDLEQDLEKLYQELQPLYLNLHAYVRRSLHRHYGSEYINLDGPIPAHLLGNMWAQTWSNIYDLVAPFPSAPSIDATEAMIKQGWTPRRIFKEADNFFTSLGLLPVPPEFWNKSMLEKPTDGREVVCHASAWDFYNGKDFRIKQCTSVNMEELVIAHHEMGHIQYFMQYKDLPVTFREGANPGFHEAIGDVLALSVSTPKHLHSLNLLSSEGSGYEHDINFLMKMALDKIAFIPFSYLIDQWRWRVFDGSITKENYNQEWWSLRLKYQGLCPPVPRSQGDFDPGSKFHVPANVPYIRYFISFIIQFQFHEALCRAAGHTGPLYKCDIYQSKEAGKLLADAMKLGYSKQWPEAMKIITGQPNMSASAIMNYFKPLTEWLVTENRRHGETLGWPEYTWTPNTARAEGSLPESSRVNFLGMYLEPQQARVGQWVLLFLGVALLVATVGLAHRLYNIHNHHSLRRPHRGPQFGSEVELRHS
How it was run: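 Radioassay of converting-enzyme activity with Hip-Gly-Gly as substrate; compounds dissolved at 2–5 mg/mL in Me2SO, then diluted to test concentrations in pH 8 buffer (0.05 M Hepes, 0.1 M NaCl, 0.6 M Na2SO4).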

Rattus norvegicus [11] = assay: Mean aortic base line blood pressure in conscious renal 2-kidney/1-clip goldblatt hypertensive rat at a dose 3 mg/kg administered orally; assay type: functional, Artery; conditions: route oral; how it was run: as §1
Rattus norvegicus [12] = assay: Maximum change in mean aortic blood pressure in conscious renal 2-kidney/1-clip goldblatt hypertensive rat at a dose 10 mg/kg administered orally at 3 hr; 5 animals tested; assay type: functional, Artery; conditions: route oral; how it was run: as §1
Rattus norvegicus [13] = assay: Maximum change in mean aortic blood pressure in conscious renal 2-kidney/1-clip goldblatt hypertensive rat at a dose 3 mg/kg administered orally at 8h; 5 animals tested; assay type: functional, Artery; conditions: route oral; how it was run: as §1
Rattus norvegicus [14] = assay: Maximum change in mean aortic blood pressure in conscious renal 2-kidney/1-clip goldblatt hypertensive rat at a dose 30 mg/kg administered orally at 5h; 5 animals tested; assay type: functional, Artery; conditions: route oral; how it was run: as §1
Rattus norvegicus [15] = assay: Maximum change in mean aortic blood pressure in conscious renal 2-kidney/1-clip goldblatt hypertensive rat at a dose 30 mg/kg administered orally at 8h; 3 animals tested; assay type: functional, Artery; conditions: route oral
How it was run: (§2)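 Male Sprague–Dawley rats made hypertensive at 4 weeks old by silver clip (0.2-mm gap) on left renal artery, contralateral kidney intact; 4–8 weeks development, cannulated (280–320 g), only mean aortic pressure >160 mmHg used. Oral dosing; 1-min running-average aortic pressure and heart rate logged every 30 min; maximum change from base line, mean ± SEM.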

Rattus norvegicus [16] = assay: Maximum change in mean aortic blood pressure in conscious renal 2-kidney/1-clip goldblatt hypertensive rat at a dose 30 mg/kg administered orally at 5h; 4 animals tested; assay type: functional, Artery; conditions: route oral; how it was run: as §1
Rattus norvegicus [17] = assay: Maximum change in mean aortic blood pressure in conscious renal 2-kidney/1-clip goldblatt hypertensive rat at a dose 30 mg/kg administered orally at 6 h; 3 animals tested; assay type: functional, Artery; conditions: route oral; how it was run: as §2
Rattus norvegicus [18] = assay: Maximum change in mean aortic blood pressure in conscious renal 2-kidney/1-clip goldblatt hypertensive rat at a dose 3 mg/kg administered orally at 5h; 4 animals tested; assay type: functional, Artery; conditions: route oral; how it was run: as §1
Rattus norvegicus [19] = assay: Maximum change in mean aortic blood pressure in conscious renal 2-kidney/1-clip goldblatt hypertensive rat at a dose 1.0 mg/kg administered orally at 8h; 4 animals tested; assay type: functional, Artery; conditions: route oral; how it was run: as §1
Rattus norvegicus [20] = assay: Maximum change in mean aortic blood pressure in conscious renal 2-kidney/1-clip goldblatt hypertensive rat at a dose 10 mg/kg administered orally at 4 hr; 4 animals tested; assay type: functional, Artery; conditions: route oral; how it was run: as §1
Rattus norvegicus [21] = assay: Mean aortic base line blood pressure in conscious renal 2-kidney/1-clip goldblatt hypertensive rat at a dose 3.0 mg/kg administered orally; assay type: functional, Artery; conditions: route oral
Rattus norvegicus [22] = assay: Maximum change in mean aortic blood pressure in conscious renal 2-kidney/1-clip goldblatt hypertensive rat at a dose 30 mg/kg administered orally at 10h; 4 animals tested; assay type: functional, Artery; conditions: route oral; how it was run: as §1
Rattus norvegicus [23] = assay: Maximum change in mean aortic blood pressure in conscious renal 2-kidney/1-clip goldblatt hypertensive rat at a dose 1.0 mg/kg administered orally at 5h; 4 animals tested; assay type: functional, Artery; conditions: route oral; how it was run: as §1
Rattus norvegicus [24] = assay: Maximum change in mean aortic blood pressure in conscious renal 2-kidney/1-clip goldblatt hypertensive rat at a dose 3.0 mg/kg administered orally at 5h; 4 animals tested; assay type: functional, Artery; conditions: route oral; how it was run: as §1
Rattus norvegicus [25] = assay: Maximum change in mean aortic blood pressure in conscious renal 2-kidney/1-clip goldblatt hypertensive rat at a dose 0.3 mg/kg administered orally at 8h; 4 animals tested; assay type: functional, Artery; conditions: route oral; how it was run: as §1
Rattus norvegicus [26] = assay: Maximum change in mean aortic blood pressure in conscious renal 2-kidney/1-clip goldblatt hypertensive rat at a dose 30 mg/kg administered orally at 8h; 4 animals tested; assay type: functional, Artery; conditions: route oral; how it was run: as §1

Compound: CCOC(=O)C(CCc1ccccc1)NC(C)C(=O)N1[C@H](C(=O)O)C[C@@H]2CCCC[C@@H]21.Cl (stereo in doubt; 11a)
- Mean aortic blood pressure (Rattus norvegicus [1]): -52 mmHg
- Mean aortic blood pressure (Rattus norvegicus [2]): 185 mmHg
- Mean aortic blood pressure (Rattus norvegicus [3]): -102 mmHg
- Mean aortic blood pressure (Rattus norvegicus [4]): -73 mmHg
- Mean aortic blood pressure (Rattus norvegicus [5]): 185 mmHg
- Mean aortic blood pressure (Rattus norvegicus [6]): 191 mmHg
- Mean aortic blood pressure (Rattus norvegicus [7]): 190 mmHg
- Mean aortic blood pressure (Rattus norvegicus [8]): -72 mmHg
- Mean aortic blood pressure (Rattus norvegicus [9]): 197 mmHg

Compound: O=C(O)[C@@H]1C[C@@H]2CCCC[C@@H]2N1C(=O)CCS (stereo in doubt; 8b)
- IC50 [10]: 13 nM
- Mean aortic blood pressure (Rattus norvegicus [11]): 198 mmHg
- Mean aortic blood pressure (Rattus norvegicus [5]): 198 mmHg
- Mean aortic blood pressure (Rattus norvegicus [12]): -89 mmHg
- Mean aortic blood pressure (Rattus norvegicus [9]): 198 mmHg
- Mean aortic blood pressure (Rattus norvegicus [13]): -73 mmHg
- Mean aortic blood pressure (Rattus norvegicus [14]): -91 mmHg

Compound: C1CCC(NC2CCCCC2)CC1.O=C(O)C1C2CCCCC2C(=O)N1C(=O)CCS (stereo unspecified)
- Mean aortic blood pressure (Rattus norvegicus [5]): 205 mmHg
- Mean aortic blood pressure (Rattus norvegicus [15]): -57 mmHg

Compound: CCOC(=O)C(CCc1ccccc1)NC(C)C(=O)N1C(=O)CCC1C(=O)O (stereo unspecified)
- IC50 [10]: 63 nM

Compound: C[C@H](N[C@@H](CCc1ccccc1)C(=O)O)C(=O)N1[C@H](C(=O)O)C[C@@H]2CCCC[C@@H]21
- Mean aortic blood pressure (Rattus norvegicus [5]): 198 mmHg
- Mean aortic blood pressure (Rattus norvegicus [16]): -104 mmHg

Compound: C1CCC(NC2CCCCC2)CC1.O=C(O)C1C2CCCCC2CN1C(=O)CCS (stereo unspecified)
- Mean aortic blood pressure (Rattus norvegicus [5]): 184 mmHg
- Mean aortic blood pressure (Rattus norvegicus [17]): -76 mmHg

Compound: C1CCC(NC2CCCCC2)CC1.CC(CS)C(=O)N1C(=O)C2CCCCC2C1C(=O)O (stereo unspecified)
- Mean aortic blood pressure (Rattus norvegicus [5]): 192 mmHg
- Mean aortic blood pressure (Rattus norvegicus [15]): -100 mmHg

Compound: CCOC(=O)[C@H](CCc1ccccc1)N[C@@H](C)C(=O)N1CCC[C@H]1C(=O)O
- Mean aortic blood pressure (Rattus norvegicus [18]): -56 mmHg
- Mean aortic blood pressure (Rattus norvegicus [4]): -39 mmHg
- Mean aortic blood pressure (Rattus norvegicus [6]): 201 mmHg
- Mean aortic blood pressure (Rattus norvegicus [19]): -24 mmHg
- Mean aortic blood pressure (Rattus norvegicus [7]): 175 mmHg
- Mean aortic blood pressure (Rattus norvegicus [20]): -56 mmHg
- Mean aortic blood pressure (Rattus norvegicus [21]): 200 mmHg
- Mean aortic blood pressure (Rattus norvegicus [9]): 199 mmHg

Compound: CC(CS)C(=O)N1[C@H](C(=O)O)C[C@@H]2CCCC[C@@H]21 (stereo in doubt; 9c)
- IC50 [10]: 7.7 nM
- Mean aortic blood pressure (Rattus norvegicus [2]): 184 mmHg
- Mean aortic blood pressure (Rattus norvegicus [22]): -115 mmHg
- Mean aortic blood pressure (Rattus norvegicus [5]; 30 mg/kg): 197 mmHg
- Mean aortic blood pressure (Rattus norvegicus [6]): 185 mmHg
- Mean aortic blood pressure (Rattus norvegicus [7]): 178 mmHg
- Mean aortic blood pressure (Rattus norvegicus [23]): -72 mmHg
- Mean aortic blood pressure (Rattus norvegicus [24]): -81 mmHg
- Mean aortic blood pressure (Rattus norvegicus [21]): 190 mmHg
- Mean aortic blood pressure (Rattus norvegicus [25]): -19 mmHg

Compound: CC(=O)SCC(C)C(=O)N1C(=O)C2CCCCC2C1C(=O)O (stereo unspecified)
- IC50 [10]: 300 nM

Compound: O=C(NC(Cc1ccccc1)C(=O)CCC(=O)N1C(C(=O)O)CC2CCCCC21)c1ccccc1 (stereo unspecified)
- IC50 [10]: 11 nM
- Mean aortic blood pressure (Rattus norvegicus [5]): 169 mmHg
- Mean aortic blood pressure (Rattus norvegicus [26]): -27 mmHg

Compound: CC(=O)SCC(C)C(=O)N1[C@H](C(=O)O)C[C@@H]2CCCC[C@@H]21 (stereo in doubt; 9a)
- IC50 [10]: 160 nM

Compound: C[C@H](CS)C(=O)N1c2ccccc2C[C@H]1C(=O)O
- IC50 [10]: 3.7 nM

Compound: CC(CS)C(=O)N1CC2CCCCC2C1C(=O)O (stereo unspecified)
- Mean aortic blood pressure (Rattus norvegicus [3]): -50 mmHg
- Mean aortic blood pressure (Rattus norvegicus [5]): 152 mmHg

Reference: ChEMBL document CHEMBL1123771, “Synthesis and structure-activity relationships of potent new angiotensin converting enzyme inhibitors containing saturated bicyclic amino acids” (J Med Chem, 1987)
